# Measurements from different studies.
# Each line is one published result; the experiments were not run side by side.
# Read-out: cell growth or viability
Structure (SMILES),cell line,technique,tested at,time,endpoint,value
Cc1cc(=O)oc2ccc(-c3cc(-c4cccs4)nc(N)n3)c(O)c12,KB,MTT,128 µg/mL,72 h,inhibition,17%
Oc1ccc(Nc2nc(-c3ccc(Cl)cc3)cs2)cc1,UACC-903,MTS,,48 h,IC50,59.1 µM
CC#CC(=O)N1CC[C@@H](n2cc(-c3ccc(Oc4c(F)cccc4F)cc3)c3c(N)n[nH]c(=O)c32)C1,MINO,ATP luminescence,,72 h,GI50,5.18 µM
Cc1cc(=O)oc2ccc(-c3cc(-c4ccccc4)nc(N)n3)c(O)c12,KB,MTT,8 µg/mL,72 h,inhibition,0%
COC(=O)COc1ccc(NC(=O)C2(c3cccc(Br)c3)CC2)c(C)c1,U-937,ATP luminescence,,72 h,GI50,3.2 µM
Cc1cc(=O)oc2ccc(-c3cc(-c4ccc(Cl)cc4)nc(N)n3)c(O)c12,KB,MTT,32 µg/mL,72 h,inhibition,54%
COC(=O)COc1ccc(NC(=O)C2(c3cccc(C)c3)CC2)c(C)c1,U-937,ATP luminescence,,72 h,GI50,6.8 µM
C=CC(=O)N1CCN(c2nc(=O)n(-c3c(C)ccnc3C(C)C)c3nc(-c4c(O)cccc4F)c(F)cc23)[C@@H](C)C1,LS-513,,,5 days,EC50,> 10 µM
Cc1cc(=O)oc2ccc(-c3cc(-c4cccc(Cl)c4)nc(N)n3)c(O)c12,KB,MTT,2 µg/mL,72 h,inhibition,0%
COC(=O)COc1ccc(NC(=O)C2(c3ccccc3)CC2)cc1Br,U-937,ATP luminescence,,72 h,GI50,6.1 µM
COc1cc(Nc2nccc(-c3cnn4nc(OC)ccc34)n2)cc(C(F)(F)F)c1,SNU1,ATP luminescence,,,IC50,0.19 µM
COC(=O)COc1cccc(NC(=O)C2(c3cccc(C)c3)CC2)c1,U-937,ATP luminescence,,72 h,GI50,> 200 µM
COc1cc(-c2ccc(-c3ccc(C(=N)N)nc3)s2)cc(OC)c1OC,IGROV-1,SRB,,,GI50,2.63 µM
